Experimental data from ChEMBL document CHEMBL3244249, “Studies on vitamin D (calciferol) and its analogues. 15. 24-Nor-1alpha,25-dihydroxyvitamin D3 and 24-nor-25-hydroxy-5,6-trans-vitamin D3” (1978).
Active and inactive are the calls of the source. The rule behind the calls is not given here.

Assays:
Gallus gallus [1] = experiment: Induction of intestinal calcium absorption in vitamin-D-deficient chicken assessed per 0.2 ml of plasma at 62 nmol, ip using 45Ca2+ and 40Ca2+ after 14 hrs relative to control; assay type: functional
Procedure, shortened: (§1)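 Rachitic White Leghorn cockerels (4 weeks on a rachitogenic low-calcium diet without vitamin D, zero-calcium diet for the final 3 days) dosed intraperitoneally. Under light ether anesthesia, 5 μCi 45Ca2+ plus 4 mg 40Ca2+ carrier was placed in the duodenum. Birds were decapitated after 30 min. 45Ca radioactivity counted per 0.2 mL serum aliquot (cpm ± SEM). The enhancement ratio is relative to vitamin D-deficient controls.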

Gallus gallus [2] = experiment: Induction of bone calcium mobilization in vitamin-D-deficient chicken assessed per 100 ml of serum at 0.62 nmol, ip using 45Ca2+ and 40Ca2+ after 14 hrs; assay type: functional
Procedure, shortened: (§2)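 White Leghorn cockerels raised 4 weeks on a rachitogenic low-calcium diet without vitamin D, switched to a zero-calcium diet 3 days before assay. Analogue given intraperitoneally. Under light ether anesthesia, 5 μCi 45Ca2+ plus 4 mg 40Ca2+ carrier was put into the exposed duodenum. Birds were decapitated 30 min later and blood allowed to clot. Serum Ca2+ measured by atomic absorption on diluted serum, as mg/100 mL ± SEM.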

Gallus gallus [3] = experiment: Induction of intestinal calcium absorption in vitamin-D-deficient chicken assessed per 0.2 ml of plasma at 15.5 nmol, ip using 45Ca2+ and 40Ca2+ after 14 hrs relative to control; assay type: functional; procedure, shortened: as §1
Gallus gallus [4] = experiment: Induction of bone calcium mobilization in vitamin-D-deficient chicken assessed per 100 ml of serum at 15.5 nmol, ip using 45Ca2+ and 40Ca2+ after 14 hrs; assay type: functional; procedure, shortened: as §2
Gallus gallus [5] = experiment: Induction of bone calcium mobilization in vitamin-D-deficient chicken assessed per 100 ml of serum at 3.1 nmol, ip using 45Ca2+ and 40Ca2+ after 14 hrs; assay type: functional; procedure, shortened: as §2
Gallus gallus [6] = experiment: Induction of intestinal calcium absorption in vitamin-D-deficient chicken assessed per 0.2 ml of plasma at 3.1 nmol, ip using 45Ca2+ and 40Ca2+ after 14 hrs; assay type: functional; procedure, shortened: as §1
Gallus gallus [7] = experiment: Induction of bone calcium mobilization in vitamin-D-deficient chicken assessed per 100 ml of serum at 62 nmol, ip using 45Ca2+ and 40Ca2+ after 36 hrs; assay type: functional; procedure, shortened: as §2
Gallus gallus [8] = experiment: Induction of intestinal calcium absorption in vitamin-D-deficient chicken assessed per 0.2 ml of plasma at 62 nmol, ip using 45Ca2+ and 40Ca2+ after 24 hrs; assay type: functional; procedure, shortened: as §1
Gallus gallus [9] = experiment: Induction of bone calcium mobilization in vitamin-D-deficient chicken assessed per 100 ml of serum at 310 nmol, ip using 45Ca2+ and 40Ca2+ after 14 hrs; assay type: functional; procedure, shortened: as §2
Gallus gallus [10] = experiment: Induction of intestinal calcium absorption in vitamin-D-deficient chicken assessed per 0.2 ml of plasma at 0.62 nmol, ip using 45Ca2+ and 40Ca2+ after 14 hrs; assay type: functional; procedure, shortened: as §1
Gallus gallus [11] = experiment: Induction of bone calcium mobilization in vitamin-D-deficient chicken assessed per 100 ml of serum at 62 nmol, ip using 45Ca2+ and 40Ca2+ after 14 hrs; assay type: functional; procedure, shortened: as §2
Gallus gallus [12] = organism: Gallus gallus; experiment: Displacement of [3H]-1-alpha,25-(OH)2-D3 from chicken intestinal cytosol chromatin receptor after 30 mins by scintillation counting relative to 1-alpha,25-(OH)2-D3
Procedure, shortened: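 Reconstituted chick intestinal cytosol–chromatin receptor system. Nonradioactive competitor plus tritiated 1α,25-(OH)2-D3 (2 × 10^-8 M, constant saturating) with chromatin (375 μg DNA) in cytosol, incubated 30 min at 25 °C. Chromatin reisolated by centrifugation, washed three times (0.5% Triton X-100, 0.01 M Tris-HCl pH 8.5), and bound tritium counted by liquid scintillation. Expressed as RCI, with 1α,25-(OH)2-D3 set at 100.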

Gallus gallus [13] = experiment: Induction of bone calcium mobilization in vitamin-D-deficient chicken assessed per 100 ml of serum at 62 nmol, ip using 45Ca2+ and 40Ca2+ after 24 hrs; assay type: functional; procedure, shortened: as §2
Gallus gallus [14] = experiment: Induction of intestinal calcium absorption in vitamin-D-deficient chicken assessed per 0.2 ml of plasma at 62 nmol, ip using 45Ca2+ and 40Ca2+ after 18 hrs relative to control; assay type: functional; procedure, shortened: as §1
Gallus gallus [15] = experiment: Induction of intestinal calcium absorption in vitamin-D-deficient chicken assessed per 0.2 ml of plasma at 15.5 nmol, ip using 45Ca2+ and 40Ca2+ after 14 hrs; assay type: functional; procedure, shortened: as §1
Gallus gallus [16] = experiment: Induction of intestinal calcium absorption in vitamin-D-deficient chicken assessed per 0.2 ml of plasma at 310 nmol, ip using 45Ca2+ and 40Ca2+ after 14 hrs relative to control; assay type: functional; procedure, shortened: as §1
Gallus gallus [17] = experiment: Induction of intestinal calcium absorption in vitamin-D-deficient chicken assessed per 0.2 ml of plasma at 0.62 nmol, ip using 45Ca2+ and 40Ca2+ after 14 hrs relative to control; assay type: functional; procedure, shortened: as §1
Gallus gallus [18] = experiment: Induction of intestinal calcium absorption in vitamin-D-deficient chicken assessed per 0.2 ml of plasma at 62 nmol, ip using 45Ca2+ and 40Ca2+ after 18 hrs; assay type: functional; procedure, shortened: as §1
Gallus gallus [19] = experiment: Induction of intestinal calcium absorption in vitamin-D-deficient chicken assessed per 0.2 ml of plasma at 310 nmol, ip using 45Ca2+ and 40Ca2+ after 14 hrs; assay type: functional; procedure, shortened: as §1
Gallus gallus [20] = experiment: Induction of intestinal calcium absorption in vitamin-D-deficient chicken assessed per 0.2 ml of plasma at 62 nmol, ip using 45Ca2+ and 40Ca2+ after 36 hrs relative to control; assay type: functional; procedure, shortened: as §1
Gallus gallus [21] = experiment: Induction of intestinal calcium absorption in vitamin-D-deficient chicken assessed per 0.2 ml of plasma at 62 nmol, ip using 45Ca2+ and 40Ca2+ after 14 hrs; assay type: functional; procedure, shortened: as §1
Gallus gallus [22] = experiment: Induction of bone calcium mobilization in vitamin-D-deficient chicken assessed per 100 ml of serum at 62 nmol, ip using 45Ca2+ and 40Ca2+ after 18 hrs; assay type: functional; procedure, shortened: as §2
Gallus gallus [23] = experiment: Induction of intestinal calcium absorption in vitamin-D-deficient chicken assessed per 0.2 ml of plasma at 3.1 nmol, ip using 45Ca2+ and 40Ca2+ after 14 hrs relative to control; assay type: functional; procedure, shortened: as §1
Gallus gallus [24] = experiment: Induction of intestinal calcium absorption in vitamin-D-deficient chicken assessed per 0.2 ml of plasma at 62 nmol, ip using 45Ca2+ and 40Ca2+ after 36 hrs; assay type: functional; procedure, shortened: as §1
Gallus gallus [25] = experiment: Induction of intestinal calcium absorption in vitamin-D-deficient chicken assessed per 0.2 ml of plasma at 62 nmol, ip using 45Ca2+ and 40Ca2+ after 24 hrs relative to control; assay type: functional; procedure, shortened: as §1
Gallus gallus [26] = experiment: Induction of intestinal calcium absorption in vitamin-D-deficient chicken assessed per 0.2 ml of plasma at 163 nmol, ip using 45Ca2+ and 40Ca2+ after 5 to 36 hrs; assay type: functional, organism-based
Procedure, shortened: (§3)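 Rachitic chicks given a single 163-nmol intraperitoneal dose and sampled between 5 and 36 h afterward. ICA and BCM were read by the Hibberd–Norman procedure: duodenal 45Ca2+/40Ca2+ load, then serum collected 30 min later. ICA was taken as serum radioactivity and BCM as serum calcium by atomic absorption.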

Gallus gallus [27] = experiment: Induction of bone calcium mobilization in vitamin-D-deficient chicken assessed per 100 ml of serum at 163 nmol, ip using 45Ca2+ and 40Ca2+ after 5 to 36 hrs; assay type: functional, organism-based; procedure, shortened: as §3
Gallus gallus [28] = experiment: Induction of intestinal calcium absorption in vitamin-D-deficient chicken assessed per 0.2 ml of plasma at 3 nmol, ip using 45Ca2+ and 40Ca2+ after 12 hrs; assay type: functional; procedure, shortened: as §1
Gallus gallus [29] = experiment: Induction of intestinal calcium absorption in vitamin-D-deficient chicken assessed per 0.2 ml of plasma at 0.60 nmol, ip using 45Ca2+ and 40Ca2+ after 12 hrs relative to control; assay type: functional; procedure, shortened: as §1
Gallus gallus [30] = experiment: Induction of intestinal calcium absorption in vitamin-D-deficient chicken assessed per 0.2 ml of plasma at 0.60 nmol, ip using 45Ca2+ and 40Ca2+ after 12 hrs; assay type: functional; procedure, shortened: as §1
Gallus gallus [31] = experiment: Induction of bone calcium mobilization in vitamin-D-deficient chicken assessed per 100 ml of serum at 0.60 nmol, ip using 45Ca2+ and 40Ca2+ after 12 hrs; assay type: functional; procedure, shortened: as §2
Gallus gallus [32] = experiment: Induction of intestinal calcium absorption in vitamin-D-deficient chicken assessed per 0.2 ml of plasma at 3 nmol, ip using 45Ca2+ and 40Ca2+ after 12 hrs relative to control; assay type: functional; procedure, shortened: as §1
Gallus gallus [33] = experiment: Induction of bone calcium mobilization in vitamin-D-deficient chicken assessed per 100 ml of serum at 3 nmol, ip using 45Ca2+ and 40Ca2+ after 12 hrs; assay type: functional; procedure, shortened: as §2
Gallus gallus [34] = experiment: Induction of intestinal calcium absorption in vitamin-D-deficient chicken assessed per 0.2 ml of plasma at 3.3 nmol, ip using 45Ca2+ and 40Ca2+ after 24 hrs relative to control; assay type: functional; procedure, shortened: as §1
Gallus gallus [35] = experiment: Induction of intestinal calcium absorption in vitamin-D-deficient chicken assessed per 0.2 ml of plasma at 3.3 nmol, ip using 45Ca2+ and 40Ca2+ after 24 hrs; assay type: functional; procedure, shortened: as §1
Gallus gallus [36] = experiment: Induction of bone calcium mobilization in vitamin-D-deficient chicken assessed per 100 ml of serum at 3.3 nmol, ip using 45Ca2+ and 40Ca2+ after 24 hrs; assay type: functional; procedure, shortened: as §2

`C=C1/C(=C\C=C2/CCC[C@]3(C)[C@@H]([C@H](C)CCC(C)(C)O)CC[C@@H]23)C[C@@H](O)C[C@@H]1O` showed a Ratio (Gallus gallus [1]) of 1.8, an Activity (Gallus gallus [2]) of 4.8 mg and a Ratio (Gallus gallus [3]) of 1.3. It also gave an Activity (Gallus gallus [4]) of 5.1 mg, an Activity (Gallus gallus [5]) of 4.4 mg and an Activity (Gallus gallus [6]) of 560 cpm. It also gave an Activity (Gallus gallus [7]) of 4.3 mg, an Activity (Gallus gallus [8]) of 770 cpm and an Activity (Gallus gallus [9]) of 6.5 mg. The Activity (Gallus gallus [10]) was 420 cpm, the Activity (Gallus gallus [11]) was 5 mg and the RCI (Gallus gallus [12]) was 46%. For the same molecule, the Activity (Gallus gallus [13]) was 5.4 mg, the Ratio (Gallus gallus [14]) was 2.8 and the Activity (Gallus gallus [15]) was 680 cpm. For the same molecule, the Ratio (Gallus gallus [16]) was 2.9, the Ratio (Gallus gallus [17]) was 0.8 and the Activity (Gallus gallus [18]) was 1470 cpm. For the same molecule, the Activity (Gallus gallus [19]) was 1530 cpm, the Ratio (Gallus gallus [20]) was 1.1 and the Activity (Gallus gallus [21]) was 930 cpm. It also gave an Activity (Gallus gallus [22]) of 5.6 mg, a Ratio (Gallus gallus [23]) of 1.1 and an Activity (Gallus gallus [24]) of 590 cpm. It also gave a Ratio (Gallus gallus [25]) of 1.5.
With `C=C1CC[C@H](O)C/C1=C\C=C1/CCC[C@]2(C)[C@@H]([C@H](C)CCC(C)(C)O)CC[C@@H]12` the Activity (Gallus gallus [26]) was “inactive”, the Activity (Gallus gallus [27]) was “inactive” and the RCI (Gallus gallus [12]) was 0.1%.
Work on `C=C1CC[C@H](O)C/C1=C\C=C1/CCC[C@]2(C)[C@@H]([C@H](C)CCCCC(C)(C)O)CC[C@@H]12` yielded an RCI (Gallus gallus [12]) of 0.066%.
With `C=C1CC[C@H](O)C/C1=C\C=C1/CCC[C@]2(C)[C@@H]([C@H](C)CCCC(C)(C)O)CC[C@@H]12` the Activity (Gallus gallus [26]) was “Active”, the Activity (Gallus gallus [27]) was “Active” and the RCI (Gallus gallus [12]) was 0.58%.
For `C=C1CC[C@H](O)C/C1=C/C=C1\CCC[C@]2(C)[C@@H]([C@H](C)CCCC(C)(C)O)CC[C@@H]12`, the Activity (Gallus gallus [26]) was “Active” and the Activity (Gallus gallus [27]) was “Active”.
With `C=C1/C(=C\C=C2/CCC[C@]3(C)[C@@H]([C@H](C)CCCC(C)(C)O)CC[C@@H]23)C[C@@H](O)C[C@@H]1O` [CALCITRIOL] the Activity (Gallus gallus [26]) was “Active”, the Activity (Gallus gallus [28]) was 1320 cpm and the Ratio (Gallus gallus [29]) was 3.1. For the same molecule, the Activity (Gallus gallus [27]) was “Active”, the Activity (Gallus gallus [30]) was 1630 cpm and the Activity (Gallus gallus [31]) was 6.6 mg. The Ratio (Gallus gallus [32]) was 2.5 and the Activity (Gallus gallus [33]) was 6.1 mg.
Work on `C=C1CC[C@H](O)C/C1=C/C=C1\CCC[C@]2(C)[C@@H]([C@H](C)CCCC(C)C)CC[C@@H]12` [CHOLECALCIFEROL] yielded a Ratio (Gallus gallus [34]) of 4.6, an Activity (Gallus gallus [35]) of 2430 cpm and an Activity (Gallus gallus [36]) of 6.3 mg.
